In assay [1] the target is Kappa-type opioid receptor (Cavia porcellus, UniProt P41144). Nature of the assay: Displacement of [3H]-U-69,593 from Opioid receptor kappa 1 in guinea pig cerebellar. On the technique in general: Displacement assays read how much labelled ligand stays bound in the presence of the test substance.
Assay [2] deals with T1, Mu-type opioid receptor (Rattus norvegicus, UniProt P33535). Nature of the assay: Displacement of [3H]diprenorphine from opioid receptor mu 1 on crude membrane fractions obtained from whole rat brain (minus cerebellum). It counts as tissue-based. An outline of the steps: (§1)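 Rat whole-brain (minus cerebellum) crude membranes, 1 mg protein/tube, in 50 mM Tris-HCl pH 7.4 with aprotinin, leupeptin and bacitracin. […] U50,488 and DADLE (300 nM each) saturate κ and δ sites; 1 µM DAMGO defines nonspecific binding. Compounds tested at 10^-11 to 10^-5 M. Ki values are the mean of three experiments in duplicate.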
T1 sequence (P33535 whole entry): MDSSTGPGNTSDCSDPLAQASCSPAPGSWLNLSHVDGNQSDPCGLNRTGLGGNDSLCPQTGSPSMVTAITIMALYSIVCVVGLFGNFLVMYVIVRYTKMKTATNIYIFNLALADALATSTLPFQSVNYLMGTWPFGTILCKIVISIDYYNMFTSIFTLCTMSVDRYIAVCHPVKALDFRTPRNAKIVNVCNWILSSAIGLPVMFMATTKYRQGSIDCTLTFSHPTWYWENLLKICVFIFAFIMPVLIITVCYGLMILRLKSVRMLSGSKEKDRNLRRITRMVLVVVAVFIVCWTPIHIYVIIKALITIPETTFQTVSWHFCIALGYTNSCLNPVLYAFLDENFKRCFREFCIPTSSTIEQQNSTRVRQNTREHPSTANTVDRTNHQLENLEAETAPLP

Assay [3] deals with Opioid receptors; mu & kappa (UniProt P41145+P35372). Nature of the assay: Ratio of affinity towards mu and kappa opioid receptors. It counts as protein assay.
Sequence of Opioid receptors; mu & kappa (P35372 whole entry, looked up): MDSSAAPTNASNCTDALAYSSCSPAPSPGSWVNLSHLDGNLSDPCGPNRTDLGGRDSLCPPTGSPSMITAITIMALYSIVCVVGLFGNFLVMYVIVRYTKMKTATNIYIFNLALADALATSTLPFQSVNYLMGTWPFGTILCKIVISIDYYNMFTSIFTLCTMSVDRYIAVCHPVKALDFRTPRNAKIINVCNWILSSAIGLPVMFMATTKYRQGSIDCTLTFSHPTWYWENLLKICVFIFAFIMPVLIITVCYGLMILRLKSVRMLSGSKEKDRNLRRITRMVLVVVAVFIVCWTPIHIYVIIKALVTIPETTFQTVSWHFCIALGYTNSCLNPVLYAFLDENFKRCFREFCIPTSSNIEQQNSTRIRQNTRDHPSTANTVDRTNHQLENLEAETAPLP
Sequence of Opioid receptors; mu & kappa (P41145 whole entry, looked up): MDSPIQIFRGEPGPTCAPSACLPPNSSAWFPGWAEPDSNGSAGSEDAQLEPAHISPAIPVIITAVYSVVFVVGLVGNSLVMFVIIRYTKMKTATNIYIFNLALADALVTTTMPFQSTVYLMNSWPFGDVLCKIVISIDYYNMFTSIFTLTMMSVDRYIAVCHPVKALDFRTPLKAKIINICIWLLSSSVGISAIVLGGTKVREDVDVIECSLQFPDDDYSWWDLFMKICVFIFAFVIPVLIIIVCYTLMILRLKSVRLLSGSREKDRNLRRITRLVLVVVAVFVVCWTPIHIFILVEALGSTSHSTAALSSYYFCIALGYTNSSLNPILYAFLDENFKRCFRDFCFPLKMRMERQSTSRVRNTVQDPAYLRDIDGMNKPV
Assay [4] addresses T2, Delta-type opioid receptor (Rattus norvegicus, UniProt P33533). Nature of the assay: Displacement of [3H]diprenorphine opioid receptor delta 1 on crude membrane fractions obtained from the whole rat brain (minus cerebellum). It counts as tissue-based. In a few lines:
(§2)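 Rat whole-brain (minus cerebellum) crude membranes, 1 mg protein/tube, in 50 mM Tris-HCl pH 7.4 with aprotinin, leupeptin and bacitracin. […] U50,488 and DAMGO (300 nM each) saturate κ and µ sites; 1 µM DPDPE defines nonspecific binding. Compounds tested at 10^-11 to 10^-5 M. Ki values are the mean of three experiments in duplicate.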

Assay [5] deals with Opioid receptors; delta & kappa (Homo sapiens) (UniProt P41145+P41143). The experiment in a line: (§3) Ratio of affinity towards delta to kappa opioid receptor. In kind it is protein assay.
Sequence of Opioid receptors; delta & kappa (Homo sapiens) (P41143 whole entry, looked up): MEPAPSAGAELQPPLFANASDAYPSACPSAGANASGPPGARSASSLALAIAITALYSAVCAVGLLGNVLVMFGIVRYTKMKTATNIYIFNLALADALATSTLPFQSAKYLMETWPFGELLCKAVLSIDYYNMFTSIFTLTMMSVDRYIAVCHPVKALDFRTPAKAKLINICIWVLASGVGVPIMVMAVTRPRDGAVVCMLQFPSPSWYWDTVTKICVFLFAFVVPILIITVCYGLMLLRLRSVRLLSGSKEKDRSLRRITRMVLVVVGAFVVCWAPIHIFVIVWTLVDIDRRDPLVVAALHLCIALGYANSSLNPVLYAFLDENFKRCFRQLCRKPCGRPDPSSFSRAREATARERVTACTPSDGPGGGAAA
Sequence of Opioid receptors; delta & kappa (Homo sapiens) (P41145 whole entry, looked up): as the sequence (P41145 whole entry, looked up) above
Assay [6] addresses T1, Mu-type opioid receptor. The experiment in a line: Tested for binding affinity by [3H]diprenorphine displacement for Opioid receptor mu 1 was carried on crude membrane fractions obtained from the whole rat brain minus cerebellum.. It counts as tissue-based. An outline of the steps: as §1
Assay [7] addresses T2, Delta-type opioid receptor. The experiment in a line: Tested for binding affinity by [3H]diprenorphine displacement for Opioid receptor delta 1 are carried on crude membrane fractions obtained from the whole rat brain minus cerebellum. It counts as tissue-based. In a few lines: as §2
Assay [8] deals with Mus musculus. The experiment in a line: Antinociceptive activity by measuring effective dose after 10 mg/kg of nor-BNI administered subcutaneously 10 min before agonist administered in mouse. It counts as functional. Conditions: sc, route subcutaneous. In a few lines:
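Male albino Swiss mice (20-25 g) given compound sc in saline with 0.5% CMC (0.1-10 mg/kg) 30 min before testing. nor-BNI 10 mg/kg sc given 10 min before agonist. Acetylcholine-induced abdominal constrictions were counted for 5 min after ip acetylcholine. ED50 is the dose that halves constrictions relative to vehicle.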

In assay [9] the test system is Mus musculus. Nature of the assay: Effective dose after 10 mg/kg of nor-BNI administered subcutaneously 10 min before agonist administered in mouse rotarod test. It counts as functional. Conditions: sc, route subcutaneous. In a few lines: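 Male albino Swiss mice received nor-BNI 10 mg/kg sc 10 min before agonist (sc, saline/0.5% CMC). 30 min after agonist, mice were placed on an accelerating rotarod with three trials; failure in any trial counted as impaired. ED50 is […].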
(In the rotarod test animals must keep their balance on a rotating rod.)

The species entered for the next assay is Cavia porcellus. The description is as §3.

Six compounds from ChEMBL document CHEMBL1133607, “Nonpeptide analogues of dynorphin A(1-8): design, synthesis, and pharmacological evaluation of kappa-selective agonists” (J Med Chem, 2000) can be followed below.

Bounds are passed on as bounds.

T2 sequence (P33533 whole entry): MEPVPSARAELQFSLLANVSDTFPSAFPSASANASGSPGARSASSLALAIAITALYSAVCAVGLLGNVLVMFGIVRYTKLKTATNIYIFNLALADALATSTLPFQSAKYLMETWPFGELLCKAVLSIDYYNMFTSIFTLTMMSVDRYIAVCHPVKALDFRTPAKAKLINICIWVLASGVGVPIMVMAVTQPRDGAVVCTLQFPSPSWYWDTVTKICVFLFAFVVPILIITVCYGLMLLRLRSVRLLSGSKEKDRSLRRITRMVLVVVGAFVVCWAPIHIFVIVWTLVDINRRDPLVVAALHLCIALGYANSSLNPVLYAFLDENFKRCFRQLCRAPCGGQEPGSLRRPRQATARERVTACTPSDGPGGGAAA
Sequence of Kappa-type opioid receptor (P41144 whole entry): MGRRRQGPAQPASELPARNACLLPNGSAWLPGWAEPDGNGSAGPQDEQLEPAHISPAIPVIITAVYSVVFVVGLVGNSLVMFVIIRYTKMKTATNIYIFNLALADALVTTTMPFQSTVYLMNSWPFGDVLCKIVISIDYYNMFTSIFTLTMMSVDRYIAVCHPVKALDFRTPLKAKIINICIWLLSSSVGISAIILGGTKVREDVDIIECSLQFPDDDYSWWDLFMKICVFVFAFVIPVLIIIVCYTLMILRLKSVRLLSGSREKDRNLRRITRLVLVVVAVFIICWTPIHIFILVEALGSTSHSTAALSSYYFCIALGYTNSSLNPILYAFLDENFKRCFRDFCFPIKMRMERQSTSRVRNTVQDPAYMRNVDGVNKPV

What is called Ki is a measure of affinity in units of concentration, obtained from inhibition or displacement. A high value points to lower affinity. Regarding `CC(C)CC(NC(=O)[C@]1(c2ccccc2)CC1CN1CC[C@@]2(C)c3cc(O)ccc3CC1C2C)C(=O)NCCCCCCN` (some centres not stated), the values for the Ki (in assay [1]; on Mu-type opioid receptor [2]; in assay [4]) were 242 nM, 3080 nM and 3420 nM, respectively. Moreover, in assay [3], the Selectivity ratio is 12.7. For the same compound, in [5], the Ratio was 14.1.

For `COC(=O)[C@]1(c2ccccc2)C[C@@H]1CN1CC[C@@]2(C)c3cc(O)ccc3CC1[C@@H]2C`, the Ki (on Mu-type opioid receptor [6]; in [7]) was more than 25000 nM each time.

The ED50 is the dose that gives a 50% effect, or the effect in half of the subjects. High values mean a need for a large dose, low ones an effect at a small dose. With `CCCCC(=N)NCCCCCNC(=O)C(CC(C)C)NC(=O)CNC(=O)[C@]1(c2ccccc2)CC1CN1CC[C@@]2(C)c3cc(O)ccc3CC1C2C` (some centres not stated), the ED50 in the assay on Mus musculus [8] came to 0.88 mg/kg; with Mus musculus [9] it was 9.2 mg/kg. Moreover, the figures for the Ki (in [1]; at Mu-type opioid receptor [2]; in [4]) were 6.7 nM, 2530 nM and 2750 nM, respectively.

Turning to `CCCCC(=N)NCCCCCCNC(=O)C(CC(C)C)NC(=O)CNC(=O)[C@]1(c2ccccc2)CC1CN1CC[C@@]2(C)c3cc(O)ccc3CC1C2C` (some centres not stated), the ED50 amounted to 1.1 mg/kg in the assay on Mus musculus [8] and 11.9 mg/kg with Mus musculus [9]. Moreover, the figures for the Ki (in assay [1]; at Mu-type opioid receptor [2]; in assay [4]) were 5.3 nM, 2150 nM and 2230 nM, respectively.

As for `CC(C)CC(NC(=O)[C@]1(c2ccccc2)CC1CN1CC[C@@]2(C)c3cc(O)ccc3CC1C2C)C(=O)NCCCCCCN=C(N)N` (some centres not stated), the Selectivity ratio turned out to be 20.3 in the assay filed under Cavia porcellus and 18.9 in assay [3]. Besides, the Ki in [1] stood at 139 nM; on Mu-type opioid receptor [2] it was 2630 nM; in assay [4] it was 2830 nM.

`CC(C)CC(NC(=O)CNC(=O)[C@]1(c2ccccc2)CC1CN1CC[C@@]2(C)c3cc(O)ccc3CC1C2C)C(=O)NCCCCN=C(N)N` (some centres not stated): the Selectivity ratio in the assay listed under Cavia porcellus worked out at 52.1; in assay [3], 91.7. Also, the Ki was 67.2 nM in assay [1], 6160 nM at Mu-type opioid receptor [2] and 3500 nM in assay [4].
